In ChEMBL document CHEMBL4007505 (J Med Chem, 2017):
Active and inactive are the calls of the source.

How the values were obtained:
[1] = molecular target: T1, Sodium-dependent dopamine transporter (Homo sapiens, UniProt Q01959); assay: Inhibition of recombinant human DAT expressed in HEK293 cell […] as reduction in [3H]-DA uptake incubated for 22 mins by micro beta scintillation counting analysis
[2] = molecular target: T1, Sodium-dependent dopamine transporter; assay: Enhancing of [125I]RTI-55 binding to recombinant human DAT expressed in HEK293 cell membranes preincubated for 10 mins followed by radioligand addition measured after 90 mins by micro beta scintillation counting analysis; design: concentration or dose not given beside the values
Method in brief: (§1)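 Membranes of HEK-293 cells stably expressing hDAT, hNET or hSERT. […] Compound preincubated 10 min at room temperature, then [125I]23 (40-80 pM final) or [3H]26 (1-3 nM for DAT and NET, 10-13 nM for SERT) added. Incubated 90 min at room temperature in the dark, then filtered. EC50 or Ki; mean ± SEM.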

[3] = molecular target: T1, Sodium-dependent dopamine transporter; assay: Enhancing of [3H]mazindol binding to recombinant human DAT expressed in HEK293 cell membranes preincubated for 10 mins followed by radioligand addition measured after 90 mins by micro beta scintillation counting analysis; design: concentration or dose not given beside the values; method in brief: as §1
[4] = molecular target: T2, Sodium-dependent dopamine transporter (Mus musculus, UniProt Q61327); assay: Inhibition of mouse DAT expressed in HEK293 cells assessed as reduction in [3H]-DA uptake; type: cell-based
[5] = molecular target: T3, Sodium-dependent noradrenaline transporter (Homo sapiens, UniProt P23975); assay: Inhibition of recombinant human NET expressed in HEK293 […] assessed as reduction in [3H]-norepinephrine uptake incubated for 22 mins by micro beta scintillation counting analysis
[6] = molecular target: T4, Sodium-dependent serotonin transporter (Homo sapiens, UniProt P31645); assay: Enhancing of [125I]RTI-55 binding to recombinant human SERT expressed in HEK293 cell membranes preincubated for 10 mins followed by radioligand addition measured after 90 mins by micro beta scintillation counting analysis
[7] = molecular target: T4, Sodium-dependent serotonin transporter; assay: Enhancing of [3H]mazindol binding to recombinant human SERT expressed in HEK293 cell membranes preincubated for 10 mins followed by radioligand addition measured after 90 mins by micro beta scintillation counting analysis
[8] = molecular target: Sodium-dependent dopamine transporter (Mus musculus) (UniProt Q61327); assay: (§2) Enhancing of [125I]RTI-55 binding to mouse DAT expressed in HEK293 cells preincubated for 10 mins followed by radioligand addition measured after 90 mins by micro beta scintillation counting analysis; type: cell-based
Method in brief: (§3)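 Membranes preincubated 10 min at room temperature with compound in Krebs-HEPES buffer pH 7.4, then [125I]23 at fixed 45-50 pM for 90 min in the dark, filtered. […] EC50 and % control binding; mean ± SEM.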

[9] = molecular target: T2, Sodium-dependent dopamine transporter; assay: as §2; type: cell-based; method in brief: as §3
[10] = molecular target: T4, Sodium-dependent serotonin transporter; assay: Inhibition of recombinant human SERT expressed in HEK293 cell […] as reduction in [3H]5-HT uptake incubated for 22 mins by micro beta scintillation counting analysis
Target sequence in this assay (P31645 whole entry): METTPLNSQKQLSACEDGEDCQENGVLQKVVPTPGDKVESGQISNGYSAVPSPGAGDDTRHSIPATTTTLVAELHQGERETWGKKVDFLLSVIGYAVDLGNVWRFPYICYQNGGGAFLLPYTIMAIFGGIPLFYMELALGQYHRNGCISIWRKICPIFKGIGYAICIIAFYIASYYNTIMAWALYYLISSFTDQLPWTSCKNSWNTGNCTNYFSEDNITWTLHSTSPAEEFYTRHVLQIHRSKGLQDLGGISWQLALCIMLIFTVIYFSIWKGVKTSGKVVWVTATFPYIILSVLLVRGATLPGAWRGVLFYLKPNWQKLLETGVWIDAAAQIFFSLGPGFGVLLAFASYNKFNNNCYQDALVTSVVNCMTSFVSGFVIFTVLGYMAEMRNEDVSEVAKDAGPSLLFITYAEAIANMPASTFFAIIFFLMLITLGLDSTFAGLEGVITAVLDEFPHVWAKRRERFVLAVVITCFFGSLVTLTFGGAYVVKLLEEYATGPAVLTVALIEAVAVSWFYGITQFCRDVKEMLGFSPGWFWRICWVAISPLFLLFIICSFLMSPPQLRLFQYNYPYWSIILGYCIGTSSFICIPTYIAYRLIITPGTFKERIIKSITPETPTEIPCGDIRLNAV

[11] = molecular target: T3, Sodium-dependent noradrenaline transporter; assay: Enhancing of [3H]mazindol binding to recombinant human NET expressed in HEK293 cell membranes preincubated for 10 mins followed by radioligand addition measured after 90 mins by micro beta scintillation counting analysis
[12] = molecular target: T3, Sodium-dependent noradrenaline transporter; assay: Enhancing of [125I]RTI-55 binding to recombinant human NET expressed in HEK293 cell membranes preincubated for 10 mins followed by radioligand addition measured after 90 mins by micro beta scintillation counting analysis; design: concentration or dose not given beside the values
[13] = molecular target: T2, Sodium-dependent dopamine transporter; assay: Inhibition of [125I]RTI-55 binding to mouse DAT expressed in HEK293 cells preincubated for 10 mins followed by radioligand addition measured after 90 mins by micro beta scintillation counting analysis; type: cell-based
[14] = molecular target: T1, Sodium-dependent dopamine transporter; assay: Enhancing of [3H]WIN35,428 binding to recombinant human DAT expressed in HEK293 cell membranes at 10 uM pre-incubated for 10 mins before radioligand addition and measured 90 mins after radioligand addition by micro beta scintillation counting analysis relative to control
[15] = molecular target: Alpha-2A adrenergic receptor (Homo sapiens, UniProt P08913); assay: Displacement of [3H]Rauwolscine from human adrenergic alpha2A receptor
[16] = molecular target: T5, Alpha-1A adrenergic receptor (Homo sapiens, UniProt P35348); assay: Displacement of [3H]Prazosin from human adrenergic alpha1A receptor
T5 sequence (P35348 whole entry): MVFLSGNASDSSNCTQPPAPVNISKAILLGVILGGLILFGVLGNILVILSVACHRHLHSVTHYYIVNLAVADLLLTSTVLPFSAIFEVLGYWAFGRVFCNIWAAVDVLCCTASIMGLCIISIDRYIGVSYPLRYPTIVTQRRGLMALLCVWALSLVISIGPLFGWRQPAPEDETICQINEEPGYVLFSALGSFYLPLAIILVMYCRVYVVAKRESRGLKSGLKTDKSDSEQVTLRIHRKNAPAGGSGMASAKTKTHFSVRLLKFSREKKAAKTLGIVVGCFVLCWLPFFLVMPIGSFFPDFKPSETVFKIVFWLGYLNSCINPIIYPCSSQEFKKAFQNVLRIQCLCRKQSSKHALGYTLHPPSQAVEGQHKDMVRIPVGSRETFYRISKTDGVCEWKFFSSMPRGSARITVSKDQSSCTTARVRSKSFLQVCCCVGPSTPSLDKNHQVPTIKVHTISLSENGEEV

Mus musculus = assay: Antiallodynic activity in mouse chronic constriction injury model of neuropathic pain assessed as time duration of action for increasing in paw withdrawal threshold at 3 umol/kg, po administered on day 7 post injury; type: functional
[17] = molecular target: T6, Alpha-1B adrenergic receptor (Homo sapiens, UniProt P35368); assay: Displacement of [3H]Prazosin from human adrenergic alpha1B receptor
T6 sequence (P35368 whole entry): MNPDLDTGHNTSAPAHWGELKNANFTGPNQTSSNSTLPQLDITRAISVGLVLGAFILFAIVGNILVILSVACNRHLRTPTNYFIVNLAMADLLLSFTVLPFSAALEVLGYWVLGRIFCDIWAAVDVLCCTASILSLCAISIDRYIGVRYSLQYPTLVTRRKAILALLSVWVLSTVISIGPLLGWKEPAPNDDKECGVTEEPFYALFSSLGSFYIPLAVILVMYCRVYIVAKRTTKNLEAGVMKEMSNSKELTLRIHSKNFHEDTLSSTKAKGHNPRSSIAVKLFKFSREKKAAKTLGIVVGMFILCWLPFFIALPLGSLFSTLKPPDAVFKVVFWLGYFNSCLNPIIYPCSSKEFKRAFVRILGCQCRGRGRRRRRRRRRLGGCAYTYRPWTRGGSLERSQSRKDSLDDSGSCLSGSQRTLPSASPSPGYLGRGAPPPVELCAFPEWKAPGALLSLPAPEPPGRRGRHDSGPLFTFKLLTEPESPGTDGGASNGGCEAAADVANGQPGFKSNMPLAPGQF

[18] = molecular target: T7, Alpha-1D adrenergic receptor (Homo sapiens, UniProt P25100); assay: Displacement of [3H]Prazosin from human adrenergic alpha1D receptor
T7 sequence (P25100 whole entry): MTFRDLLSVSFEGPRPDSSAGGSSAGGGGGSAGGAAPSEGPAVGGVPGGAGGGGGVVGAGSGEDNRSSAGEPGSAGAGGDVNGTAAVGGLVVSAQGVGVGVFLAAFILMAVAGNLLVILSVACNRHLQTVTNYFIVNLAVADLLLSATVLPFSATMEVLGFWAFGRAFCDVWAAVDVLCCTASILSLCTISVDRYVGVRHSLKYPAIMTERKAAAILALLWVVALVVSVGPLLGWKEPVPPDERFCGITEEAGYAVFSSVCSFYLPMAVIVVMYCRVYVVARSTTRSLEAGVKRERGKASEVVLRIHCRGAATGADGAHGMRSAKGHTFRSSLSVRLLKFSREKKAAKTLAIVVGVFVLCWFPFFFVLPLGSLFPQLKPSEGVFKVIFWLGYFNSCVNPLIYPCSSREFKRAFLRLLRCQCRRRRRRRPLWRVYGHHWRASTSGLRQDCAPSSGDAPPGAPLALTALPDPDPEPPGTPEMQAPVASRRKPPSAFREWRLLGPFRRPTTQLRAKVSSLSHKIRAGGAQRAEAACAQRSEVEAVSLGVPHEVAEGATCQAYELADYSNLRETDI

[19] = molecular target: T1, Sodium-dependent dopamine transporter; assay: Inhibition of [3H]WIN35,428 binding to recombinant human DAT expressed in HEK293 cell membranes at 10 uM pre-incubated for 10 mins before radioligand addition and measured 90 mins after radioligand addition by micro beta scintillation counting analysis relative to control
[20] = molecular target: T8, Alpha-2C adrenergic receptor (Homo sapiens, UniProt P18825); assay: Displacement of [3H]Rauwolscine from human adrenergic alpha2C receptor
T8 sequence (P18825 whole entry): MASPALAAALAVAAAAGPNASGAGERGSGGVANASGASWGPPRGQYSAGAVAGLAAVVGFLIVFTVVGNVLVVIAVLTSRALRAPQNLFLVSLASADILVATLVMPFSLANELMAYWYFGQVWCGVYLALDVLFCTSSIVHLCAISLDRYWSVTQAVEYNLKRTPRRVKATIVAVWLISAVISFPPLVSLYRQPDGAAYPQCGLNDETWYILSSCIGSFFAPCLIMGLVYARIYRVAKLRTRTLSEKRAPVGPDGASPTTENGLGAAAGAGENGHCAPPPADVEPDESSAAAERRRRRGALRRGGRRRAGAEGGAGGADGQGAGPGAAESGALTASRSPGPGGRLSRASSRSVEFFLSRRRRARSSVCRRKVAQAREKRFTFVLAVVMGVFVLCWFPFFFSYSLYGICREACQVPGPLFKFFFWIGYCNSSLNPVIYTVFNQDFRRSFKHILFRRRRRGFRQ

T3 sequence (P23975 whole entry): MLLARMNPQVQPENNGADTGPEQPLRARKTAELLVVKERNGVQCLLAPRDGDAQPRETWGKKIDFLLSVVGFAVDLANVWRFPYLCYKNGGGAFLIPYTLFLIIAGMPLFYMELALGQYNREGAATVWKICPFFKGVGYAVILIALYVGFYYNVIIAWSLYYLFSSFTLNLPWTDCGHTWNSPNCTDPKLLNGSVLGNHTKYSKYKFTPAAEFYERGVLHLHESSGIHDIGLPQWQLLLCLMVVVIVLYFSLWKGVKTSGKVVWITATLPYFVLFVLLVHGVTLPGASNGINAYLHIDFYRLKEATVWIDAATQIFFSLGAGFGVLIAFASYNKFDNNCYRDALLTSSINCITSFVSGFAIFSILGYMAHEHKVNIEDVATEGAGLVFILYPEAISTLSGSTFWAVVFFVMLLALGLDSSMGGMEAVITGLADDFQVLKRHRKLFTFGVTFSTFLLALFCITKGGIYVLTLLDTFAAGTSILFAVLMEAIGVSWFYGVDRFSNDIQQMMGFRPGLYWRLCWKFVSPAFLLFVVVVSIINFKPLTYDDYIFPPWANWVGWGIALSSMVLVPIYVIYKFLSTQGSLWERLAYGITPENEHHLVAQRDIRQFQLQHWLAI
T2 sequence (Q61327 whole entry): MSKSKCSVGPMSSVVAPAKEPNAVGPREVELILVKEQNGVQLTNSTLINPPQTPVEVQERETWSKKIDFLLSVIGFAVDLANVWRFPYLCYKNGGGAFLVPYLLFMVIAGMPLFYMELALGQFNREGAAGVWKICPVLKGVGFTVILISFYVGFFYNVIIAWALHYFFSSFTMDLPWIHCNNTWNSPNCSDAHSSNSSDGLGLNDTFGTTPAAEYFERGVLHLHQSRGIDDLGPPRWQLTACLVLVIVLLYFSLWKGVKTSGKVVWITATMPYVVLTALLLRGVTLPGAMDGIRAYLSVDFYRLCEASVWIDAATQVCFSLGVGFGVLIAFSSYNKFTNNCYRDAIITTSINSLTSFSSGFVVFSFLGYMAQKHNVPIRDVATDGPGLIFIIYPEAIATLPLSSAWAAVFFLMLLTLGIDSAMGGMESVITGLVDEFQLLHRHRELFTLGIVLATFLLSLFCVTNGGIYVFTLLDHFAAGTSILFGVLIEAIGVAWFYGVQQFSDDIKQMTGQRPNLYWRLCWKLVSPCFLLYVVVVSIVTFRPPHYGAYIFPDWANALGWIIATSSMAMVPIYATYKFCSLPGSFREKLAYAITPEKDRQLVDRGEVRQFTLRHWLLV
T1 sequence (Q01959 whole entry): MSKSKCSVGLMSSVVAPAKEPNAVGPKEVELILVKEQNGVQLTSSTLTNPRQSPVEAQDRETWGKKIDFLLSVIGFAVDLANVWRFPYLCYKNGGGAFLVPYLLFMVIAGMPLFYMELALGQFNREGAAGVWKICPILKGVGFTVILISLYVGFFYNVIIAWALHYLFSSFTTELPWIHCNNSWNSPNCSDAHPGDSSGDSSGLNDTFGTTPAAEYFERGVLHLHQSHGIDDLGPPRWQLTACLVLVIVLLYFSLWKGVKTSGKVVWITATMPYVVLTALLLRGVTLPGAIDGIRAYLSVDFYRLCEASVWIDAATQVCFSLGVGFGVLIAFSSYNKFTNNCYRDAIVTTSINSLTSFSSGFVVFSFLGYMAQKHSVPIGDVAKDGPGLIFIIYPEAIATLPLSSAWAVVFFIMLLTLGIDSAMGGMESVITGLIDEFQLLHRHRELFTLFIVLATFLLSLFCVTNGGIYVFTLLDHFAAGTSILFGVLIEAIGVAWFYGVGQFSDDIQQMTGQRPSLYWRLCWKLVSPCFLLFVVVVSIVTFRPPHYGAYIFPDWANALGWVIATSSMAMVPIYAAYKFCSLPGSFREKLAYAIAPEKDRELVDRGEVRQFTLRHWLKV
Sodium-dependent dopamine transporter (Mus musculus), sequence (Q61327 whole entry): as the sequence (Q61327 whole entry) above
Alpha-2A adrenergic receptor, sequence (P08913 whole entry): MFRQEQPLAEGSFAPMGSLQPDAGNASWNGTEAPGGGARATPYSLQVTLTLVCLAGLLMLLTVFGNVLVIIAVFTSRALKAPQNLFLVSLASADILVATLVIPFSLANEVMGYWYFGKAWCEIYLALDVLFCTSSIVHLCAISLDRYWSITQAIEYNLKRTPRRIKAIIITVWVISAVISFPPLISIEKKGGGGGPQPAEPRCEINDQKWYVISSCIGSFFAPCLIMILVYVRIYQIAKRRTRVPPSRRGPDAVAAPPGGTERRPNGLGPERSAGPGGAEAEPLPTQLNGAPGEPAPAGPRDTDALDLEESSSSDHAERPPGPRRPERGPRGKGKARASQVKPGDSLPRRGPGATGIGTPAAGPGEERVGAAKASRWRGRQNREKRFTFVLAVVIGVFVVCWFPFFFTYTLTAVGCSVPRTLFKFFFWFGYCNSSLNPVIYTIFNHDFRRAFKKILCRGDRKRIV

With `CNC(=O)[C@@]12C[C@@H]1[C@@H](n1cnc3c(NC)nc(C#Cc4ccc(Cl)s4)nc31)[C@H](O)[C@@H]2O` the IC50 [1] was 253 nM, the Activity [2] was 550% and the EC50 ([2]; read-out: EC50) was 35.1 nM. The Activity [3] was 403%, the EC50 ([3]; read-out: EC50) was 131 nM and the IC50 [4] was 2290 nM. For the same molecule, the IC50 [5] was > 10000 nM, the Activity [6] was “inactive” and the EC50 ([6]; read-out: EC50) was > 10000 nM. For the same molecule, the Activity [7] was “inactive”, the EC50 [7] was > 10000 nM and the Emax [8] was 1150%. The EC50 [9] was 2230 nM, the IC50 [10] was > 10000 nM and the Activity [11] was “inactive”. The Activity [12] was 386% and the EC50 ([12]; read-out: EC50) was 1180 nM.

With `COC(=O)[C@H]1[C@@H](OC(=O)c2ccccc2)C[C@@H]2CC[C@H]1N2C` [COCAINE] the EC50 ([2]; hek293) was “Not Active”, the EC50 ([3]; hek293) was “Not Active” and the IC50 [4] was 200 nM. The EC50 ([6]; hek293) was “Not Active” and the Ki [13] was 850 nM.

For `CNC(=O)[C@H]1O[C@@H](n2cnc3c(NC)nc(C#Cc4ccc(Cl)s4)nc32)[C@H](O)[C@@H]1O`, the Activity [14] was 321%, the Ki [15] was 5000 to 10000 nM and the Ki [16] was > 10000 nM. The Time (Mus musculus) was >6 h, the Ki [17] was > 10000 nM and the Ki [18] was > 10000 nM. For the same molecule, the inhibition [19] was “inactive” and the Ki [20] was > 10000 nM.
